B1: RAD51CΔ42–52 (protein)
chain: MRGKTFRFEMQRDLVSFPLSPAVRVKLVSAGFQTAEELLEVSKAEALETLQIIRRECLTNKPRYAGTSESHKKCTALELLEQEHTQGFIITFCSALDDILGGGVPLMKTTEICGAPGVGKTQLCMQLAVDVQIPECFGGVAGEAVFIDTEGSFMVDRVVDLATACIQHLQLIAEKHKGEEHRKALEDFTLDNILSHIYYFRCRDYTELLAQVYLLPDFLSEHSKVRLVIVDGIAFPFRHDLDDLSLRTRLLNGLAQQMISLANNHRLAVILTNQMTTKIDRNQALLVPALGESWGHAATIRLIFHWDRKQRLATLYKSPSQKECTVLFQIKPQGFRDTVVTSACSLQTEGSLSTRKRSRDPEEEL
modifications: left off: Gal4 activation domain, end not stated, kept

Experiments:
[1] = test system: GST-ALKBH3; experiment: GST pull-down of His-RAD51C constructs; format: binding, human; settings: 150 μg GST-ALKBH3, ∼100 μg His-protein, room temperature, 2 h; MNase
Method in brief: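 His-RAD51C, full-length or Δ42–52, was expressed in E. coli BL21-CodonPlus(DE3)-RIL (1 mM IPTG, 16°C, 18 h) and purified on Ni-NTA. It was incubated with GST-ALKBH3 bound to glutathione beads in 25 mM Tris pH 7.5, 1 mM CaCl₂ and 500 mM NaCl, with 10 U micrococcal nuclease. In competition runs, RAD51C 42–52 or 33–41 peptide was added at 50, 250 or 500 μM. Bound protein was detected by SDS-PAGE and anti-6xHis western blot.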

[2] = target: T1, ALKBH3 (Homo sapiens, UniProt Q96Q83); experiment: Yeast two-hybrid with ALKBH3; format: binding; settings: strain pJ69-4A; growth on dropout plates and lacZ reporter
T1 sequence (Q96Q83 1-286): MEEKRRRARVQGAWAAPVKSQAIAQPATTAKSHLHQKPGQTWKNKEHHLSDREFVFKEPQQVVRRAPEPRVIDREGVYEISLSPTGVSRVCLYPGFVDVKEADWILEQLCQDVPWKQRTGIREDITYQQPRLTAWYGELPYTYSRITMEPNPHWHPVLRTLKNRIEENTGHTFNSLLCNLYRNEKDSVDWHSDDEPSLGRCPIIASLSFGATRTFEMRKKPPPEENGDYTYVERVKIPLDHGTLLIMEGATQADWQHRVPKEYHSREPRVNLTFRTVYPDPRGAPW
Method in brief: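 Full-length ALKBH2 or ALKBH3 fused to Gal4 binding domain (pGBKT7) was co-transformed with Gal4 activation domain (pACT2) fusions of RAD51, RAD51B, RAD51C, RAD51D, XRCC2 or XRCC3, or empty vectors. Transformants were selected on SD -Leu -Trp plates at 30°C for 2–3 days, then spotted on -His (triple) or -His -Ade (quadruple) dropout plates. lacZ was scored qualitatively by X-gal filter assay.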

[3] = test system: RAD51B; experiment: Yeast two-hybrid with RAD51B; format: binding, human; settings: pGBKT7-RAD51C or pGBKT7-RAD51CΔ42-52
[4] = test system: XRCC3; experiment: Yeast two-hybrid with XRCC3; format: binding, human; settings: pGBKT7-RAD51C or pGBKT7-RAD51CΔ42-52
[5] = test system: RAD51; experiment: Yeast two-hybrid with RAD51; format: binding, human; settings: pGBKT7-RAD51C or pGBKT7-RAD51CΔ42-52
[6] = test system: RAD51D; experiment: Yeast two-hybrid with RAD51D; format: binding, human; settings: pGBKT7-RAD51C or pGBKT7-RAD51CΔ42-52
[7] = target: T1, ALKBH3; experiment: Co-immunoprecipitation; format: binding; settings: for co-immunoprecipitation of endogenous ALKBH3: NCI-H23 and PC-3, Flag-HA-RAD51C constructs
[8] = target: T1, ALKBH3; experiment: Demethylation assay by direct detection of formaldehyde; format: biochemical
[9] = target: T1, ALKBH3; experiment: Demethylation assay by dot-blot analysis, 3′-tailed DNA; format: biochemical; settings: ALKBH3 0.4 μM, RAD51C or RAD51CΔ42–52 8 μM, 3′-tailed DNA 8 μM, anti-3meC antibody
[10] = target: T1, ALKBH3; experiment: Steady-state; format: biochemical
[11] = test system: mutant ALKBH3 (H191A, D193A and H257A); experiment: Demethylation assay with mutant ALKBH3; format: biochemical, human; settings: mutant ALKBH3 0.2 μM, RAD51C 4.0 μM
[12] = test system: PC-3 cells; experiment: Cell survival assay; format: cell-based, human; settings: MTT, MMS 50–400 μM, 48 h
Method in brief: (§1)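 Stable shRNA-knockdown cells (luciferase shRNA as control) seeded at 5000 per well in triplicate. MMS (0, 50, 100, 200, 300, 400 μM) was given continuously for 48 h. Medium was then replaced with 0.5 mg/ml MTT for 4 h at 37°C in the dark, formazan solubilised and A570 read. Percent viability given as mean ± SD from four experiments.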

[13] = test system: NCI-H23 cells; experiment: Cell survival assay; format: cell-based, human; settings: MTT, MMS 50–400 μM, 48 h
Method in brief: as §1

[14] = test system: PC-3 cells; experiment: Calcein-AM viability assay, PC-3; format: cell-based, human; settings: MMS 400 μM, 48 h; knockdown of RAD51C, ALKBH3, or both
Method in brief: (§2)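 PC-3 cells grown in Ham's F-12 GlutaMAX with 10% FBS at 37°C and 5% CO₂. Stable shRNA knockdown made by electroporation and 1 μg/ml puromycin selection for 30 days; the control shRNA targets luciferase. After MMS, cells were stained 30 min at 37°C with 2 μM Calcein AM in PBS and imaged by inverted fluorescence microscope. Percent MMS-induced cytotoxicity was plotted.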

[15] = test system: NCI-H23 cells; experiment: Calcein-AM viability assay, NCI-H23; format: cell-based, human; settings: MMS 400 μM, 48 h; knockdown of RAD51C, ALKBH3, or both
Method in brief: as §2, with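 “NCI-H23” for “PC-3”, “DMEM” for “Ham's F-12 GlutaMAX”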

[16] = test system: PC3 cells; experiment: Immunofluorescence of 3meC, PC3; format: cell-based, human; settings: 48 h
Method in brief: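 Stable RAD51C and/or ALKBH3 shRNA-knockdown PC3 cells were grown on chamber slides with MMS, then fixed in 4% formaldehyde (15 min, RT). DNA was denatured in 1.5 M HCl for 30 min and neutralised with sodium borate pH 8.5. Cells were permeabilised (0.1% Triton X-100), blocked (1% BSA), stained with anti-3meC overnight at 4°C, then Alexa-594 secondary, with DAPI counterstain. Signal was quantified as mean ± SE of three independent assays by Student's t-test.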

[17] = test system: MEFs, CHO and DT40 cell lines lacking RAD51C; cancer cells lacking ALKBH3; settings: cited from earlier work
[18] = test system: NCI-H23 cells; experiment: Immunofluorescence of 3meC, NCI-H23; format: cell-based, human; settings: stable RAD51C knockdown NCI-H23, MMS 400 μM, 48 h; at least 50 cells counted
Method in brief: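 RNAi-resistant Flag-HA-RAD51C, wild-type or Δ42–52, was electroporated into stable RAD51C-knockdown cells 24 h before MMS. Cells were fixed in formaldehyde, denatured in HCl, then co-stained for anti-HA (recombinant protein) and anti-3meC, with DAPI. Images were taken by fluorescence microscopy and signals quantified.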

[19] = HEK-293T, Flag-HA-RAD51C constructs and Myc-ALKBH3 co-expressed, anti-Flag
[20] = 3′-tailed DNA 0.6–9.6 μM, ALKBH3 0.2 μM, RAD51C or RAD51CΔ42–52 4 μM, FDH-coupled
[21] = combined RAD51C and ALKBH3 knockdown
[22] = stable RAD51C and ALKBH3 knockdown

Molecule | pull-down by GST-ALKBH3 [1] | yeast two-hybrid interaction with ALKBH3 [2] | yeast two-hybrid interaction with RAD51B [3] | yeast two-hybrid interaction with XRCC3 [4] | yeast two-hybrid interaction with RAD51 [5] | yeast two-hybrid interaction with RAD51D [6] | co-immunoprecipitation of ALKBH3 [7, 19] | co-immunoprecipitation of endogenous ALKBH3 ([7]; anti-Flag) | effect on 3meC level [9] | kcat/KM [10, 20] [min^-1μM^-1] | further results
RAD51C: human RAD51 paralogue, recombinant or expressed (tag-less, His-tag or Flag-HA) | could be pulled down by GST-ALKBH3 | robust interaction | interacted strongly | interacted strongly | weak interaction | weak interaction | ALKBH3 was immunoprecipitated with RAD51C | immunoprecipitated endogenous ALKBH3 in both the cell lines | reduction in the levels of 3meC in 3′-tailed DNA was higher compared to the ALKBH3 alone | 2.6 | co-immunoprecipitation of ALKBH3 ([7]; PC-3, endogenous proteins, anti-RAD51C antibody): ALKBH3 could indeed be immunoprecipitated with RAD51C; effect of ATP exclusion or ATP-γ-S on RAD51C stimulation ([8]; ALKBH3 0.2 μM, RAD51C 4.0 μM): did not affect the results; formaldehyde release, RAD51C only ([8]; RAD51C without ALKBH3): did not result in any formaldehyde release; Km [10, 20]: 1.7 µM; Vmax ([10]; 3′-tailed DNA, RAD51C 4 μM with ALKBH3 0.2 μM): increased the Vmax for ALKBH3 reaction; effect on mutant ALKBH3 activity [11]: indistinguishable from the mutant ALKBH3 alone
COS(C)(=O)=O [MMS, methyl methanesulphonate] |  |  |  |  |  |  |  |  |  |  | cell survival, combined knockdown [12, 21]: severe cell survival defect; cell proliferation [12, 22]: significantly affected; cell survival, combined knockdown [13, 21]: severe cell survival defect; cell proliferation [13, 22]: significantly affected; MMS sensitivity (Calcein-AM) [14]: MMS sensitive; MMS sensitivity (Calcein-AM) [15]: MMS sensitive; 3meC accumulation in nucleus ([16]; MMS 400 μM, ALKBH3 knockdown): a number of cells showed 3meC accumulation in the nucleus; 3meC level, effect less than ALKBH3 knockdown ([16]; MMS 400 μM, RAD51C knockdown): ~50%; 3meC accumulation in nucleus ([16]; MMS 400 μM, combined RAD51C and ALKBH3 knockdown): 3meC accumulation in the nucleus in a manner epistatic with ALKBH3 knockdown; 3meC signal in nucleus ([16]; MMS 400 μM, control shRNA): no visible signal for 3meC were detected in the nucleus; MMS sensitivity [17]: MMS sensitivity
B1 | could not be pulled down by GST-ALKBH3 | completely abolished | interacted strongly | interacted strongly | weak interaction | weak interaction | not with RAD51CΔ42–52 | significantly reduced amount of endogenous ALKBH3 was immunoprecipitated | could not result in any significant reduction in the levels of 3meC compared to ALKBH3 alone | 1.42 | 3meC signal increase after mutant expression ([16]; stable RAD51C knockdown PC3, MMS 400 μM, at least 50 cells counted): at least 50%; 3meC signal increase after mutant expression [18]: at least 50%

From publication PMC7145530 (Nucleic Acids Research, 2019)
